A selection: hits, their analogues and other compounds. The true share with any hit is near 2.5%.
MC4R antagonist – MC4R antagonists of cAMP signaling, primary screen, cell-based, TR-FRET, antagonist arm of biased-ligand search; inhibition, % at 6.5 µM; Melanocortin receptor 4 (Homo sapiens), P32245; 0.48% of 360,000 active; MC4R-expressing cells, MTII-stimulated cAMP, LANCE TR-FRET;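 active = inhibition above its plate's cutoff, the mean of tested wells on that plate plus 3 SD, cut at about 29% in these data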;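 also: 0% = Melanotan II alone and 100% = Melanotan II plus saturating MCL0020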
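Material – human MC4R-expressing U2OS cells · Repeats – no replicates · Detection – TR-FRET with Eu-cAMP and labeled anti-cAMP, 671 nm · Times – compound 30 min, challenge 1 h, detection 1 h · Compound – single nominal compound dose of 6.5 µM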
Bfl-1 A1 inh – caspase 3/7 activation in MEF A1-2A-BIM cells, primary screen, A1 inhibitor project, cell-based, luminescence, HTS | Caspase-Glo 3/7 luminescence, 3 h; percent of clofoctol response, vehicle zero | caspase activation, % (concentration not given with the values) | 0.066% of 330,000 active;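 active = over half of replicate activation scores above 10%, or exactly half above 10 with the replicate mean above 10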
sPLA2-III inh – human group III sPLA2 inhibitors, primary screen, biochemical, QFRET, BODIPY PC-A2 liposome substrate | Group 3 secretory phospholipase A2 (Homo sapiens), Q9NZ20 | QFRET BODIPY PC-A2 liposome hydrolysis, fluorescence | inhibition, % at 12.2 µM | 0.56% of 370,000 active | AID 743126, 2013;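 active = inhibition above mean plus 3 SD of compounds lying within the high and low control bounds, cut at about 19% in these data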;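 also: 0% = median of test compound wells and 100% = no enzyme DMSO wells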
Target sequence (Q9NZ20 whole entry, looked up): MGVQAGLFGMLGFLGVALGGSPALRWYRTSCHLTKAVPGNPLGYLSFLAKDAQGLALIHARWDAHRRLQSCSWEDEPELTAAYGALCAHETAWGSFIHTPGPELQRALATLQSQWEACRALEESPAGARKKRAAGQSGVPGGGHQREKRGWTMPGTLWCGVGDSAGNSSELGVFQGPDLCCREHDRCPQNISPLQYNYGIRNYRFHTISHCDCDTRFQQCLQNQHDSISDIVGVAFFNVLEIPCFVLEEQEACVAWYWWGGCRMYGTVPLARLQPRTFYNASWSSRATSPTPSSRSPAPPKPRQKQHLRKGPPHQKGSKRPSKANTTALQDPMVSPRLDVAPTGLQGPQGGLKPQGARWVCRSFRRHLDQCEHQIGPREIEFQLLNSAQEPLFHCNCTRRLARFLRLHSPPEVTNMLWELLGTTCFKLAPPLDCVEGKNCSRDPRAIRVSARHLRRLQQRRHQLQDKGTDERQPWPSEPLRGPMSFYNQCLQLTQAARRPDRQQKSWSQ
MC4R barr agon – MC4R agonists recruiting beta-arrestin, primary screen, cell-based, luminescence, agonist arm of biased-ligand search; Melanocortin receptor 4 (Homo sapiens), P32245; 0.98% of 360,000 active; activation, % at 8.9 µM; U2OS MC4R beta-arrestin complementation; percent of melanotan II response, DMSO zero;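 active = activation above a per-plate cutoff, the mean activation of sample wells on that plate plus 3 SD, cut at about 8% in these data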
Exocytosis inh – LAMP-1 surface exposure blockers, TALL-104 cells – cell-based, flow cytometry, MLPCN library, primary screen; TALL-104 LAMP-1 surface exposure; cells stimulated with thapsigargin and PMA; inhibition, % at 10 µM; 0.66% of 360,000 active; AID 651702, 2012;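 active = inhibition above about 55%, limit read from the data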
NTR1 ag – agonists of human NTR1, primary screen, imaging, U2OS cells, beta-arrestin-GFP, high content | NTR1-U2OS beta-arrestin-GFP spot imaging, agonist mode | 0.17% of 330,000 active | activation, % at 20 µM;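 active = activation at or above 40% of the spot to cytoplasm intensity ratio, with at least 20 cells analyzed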;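 also: 0% = DMSO without peptide and 100% = 100 nM NTR1 peptide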
MC4R barr ag – MC4R beta-arrestin agonists, retest, confirmation, cell-based, luminescence, U2OS. shares compounds with MC4R barr agon. U2OS MC4R beta-arrestin recruitment; scaled DMSO 0%, Melanotan II 100%. activation, % at 8.9 µM. 31% of 2,400 active. AID 602192, 2012;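 active = mean activation across replicates above the hit cutoff set in the earlier primary screen, cut at about 8% in these data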
MOR DOR agonist – agonists of MOR-DOR heterodimerization, counter-screen for MC4R biased agonist project, cell-based, luminescence | shares compounds with MC4R barr agon | U2OS PathHunter beta-arrestin, beta-gal luminescence; percent of deltorphin B response, DMSO zero | activation, % at 9.2 µM | 5.8% of 2,400 active;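 active = mean activation across replicates exceeds the hit threshold derived in the earlier primary screen, cut at about 18% in these data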;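 also: 100% = deltorphin B at 0.9 µM final and 0% = DMSO alone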
* marks the source's active call; other numbers are inactive results; x = no result shown.

SMILES	MC4R antagonist	Bfl-1 A1 inh	sPLA2-III inh	MC4R barr agon	Exocytosis inh	NTR1 ag	MC4R barr ag	MOR DOR agonist
COc1cccc(-c2cnc3c(NC(C)=O)cc(-c4ccncc4)cn23)c1	7	x	2	5	-1	x	x	x
O=C(Nc1cc(F)cc(F)c1)c1ccc(NCCc2ccccc2)c([N+](=O)[O-])c1	-4	0	2	10*	5	0	-1	5
COC(=O)[C@H](CC(C)C)N(Cc1cn(CC2CCCCC2)nn1)S(=O)(=O)c1ccc(F)cc1Br	x	x	4	x	x	x	x	x
C[C@@H]1COc2cccc(NCCCN3CCOCC3)c2S(=O)(=O)N1	x	x	-1	x	x	x	x	x
CN(CCO)C1CN(Cc2cn(Cc3ccccc3C(F)(F)F)nn2)S(=O)(=O)C1 (stereo unspecified)	x	x	18	x	x	x	x	x
CCN(Cc1ccc(NC(C)=O)cc1)CC1CCCN(CCc2cccc(OC)c2)C1 (stereo unspecified)	5	2	-9	0	51	0	x	x
COC(=O)[C@]12C[C@H](CC(=O)N3CCC(c4ccccc4)CC3)C(=O)N(Cc3ccccc3)C1=C[C@H](C(C)C)O[C@@H]2C1CC1	x	x	9	x	x	x	x	x
O=C(CO/N=C/c1ccccc1OC(F)F)N1CCc2ccccc21	24	0	-2	11*	0	0	-2	10
CSc1ccccc1NC(=O)c1cc(-c2cccs2)on1	-2	-2	-5	9.8*	3	9	7	5
CCCCCc1ccc(OCCC[n+]2ccccc2)c(CCCCC)c1	18	0	-5	15*	0	13	4	8
O=C(NCc1ccc(F)c(F)c1)C1CCC(CNS(=O)(=O)c2cccc3cccnc23)CC1 (stereo unspecified)	x	x	1	x	x	x	x	x
COc1ccc([C@H]2C[C@H](n3cc(-c4ccc(F)cc4)nn3)[C@@H](O)CN2CC2CCCCC2)cc1	6	x	2	0	-2	x	x	x
O=C(Nc1nnc(COc2ccccc2F)s1)Nc1ccccc1F	16	0	-6	12*	-12	5	6	10
CCC(C)(C)C1CCC2(CC1)NC(=O)N(CC(=O)N(C)Cc1ccc(OC(F)F)cc1)C2=O (stereo unspecified)	-4	0	4	17*	0	4	2	7
O=c1[nH]c(CN(CCc2ccccc2)S(=O)(=O)c2ccc(Cl)cc2)nc2ccccc12	2	0	0	23*	-6	24	5	8
O=C(Nc1ccc(OC(F)(F)C(F)F)c(NC(=O)c2cccc(F)c2)c1)c1cccc(F)c1	14	0	-1	21*	-7	1	7	4
S=C1NC[C@H](Cc2ccccc2)N1CC1CCN(CCCC2CCCCC2)CC1	x	x	-8	x	x	x	x	x
O=S(=O)(NCc1cn(Cc2ccccc2)nn1)c1ccccc1Br	x	x	6	x	x	x	x	x
C[C@@H]1OC(c2ccccc2)N(C)[C@H]2C[C@H]3c4[nH]c5cccc(-c6ccccc6)c5c4CCN3C[C@@H]12 (stereo partly specified)	x	x	-2	x	x	x	x	x
COCCOc1ccc(C(F)(F)F)cc1NC(=O)c1ccc(C)cc1	-2	0	-2	15*	-4	0	1	6
O=C1CCCCC1C(Nc1ccc(Br)cc1)c1ccccc1 (stereo unspecified)	6	0	-7	1	3	0	x	x
CC(=O)Nc1ccc(/C(C)=N/NC(=O)c2ccc(COc3ccccc3Cl)o2)cc1	13	0	-3	0	-8	2	x	x

Screens deposited in PubChem by several laboratories.
